Source: the M2OR odorant receptor database

What was measured:
Settings in all cases: stereoisomer not certain
OR10G2 (Homo sapiens) = biological target: T1, OR10G2 (Homo sapiens) (UniProt Q8NGC3)
T1 sequence (whole entry): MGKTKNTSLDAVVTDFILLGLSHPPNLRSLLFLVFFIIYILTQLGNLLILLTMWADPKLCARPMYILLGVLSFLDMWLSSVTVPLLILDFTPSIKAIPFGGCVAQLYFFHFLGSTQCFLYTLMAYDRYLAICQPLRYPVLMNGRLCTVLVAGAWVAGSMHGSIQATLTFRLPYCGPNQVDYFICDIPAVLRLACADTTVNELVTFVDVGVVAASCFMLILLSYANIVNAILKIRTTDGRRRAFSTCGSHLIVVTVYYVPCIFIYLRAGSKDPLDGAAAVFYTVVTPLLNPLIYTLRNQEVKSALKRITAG
Summary of the method: (§1)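 Each receptor–molecule pair is labelled responsive or non-responsive (inactive) according to whether the original authors judged the measured signal statistically different from baseline. The data were taken from the main text and supplementary material of published papers and checked for typos and inconsistencies. Assay methods differed by source, with transient luciferase assays in mammalian cell lines being common.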

OR10G3 (Homo sapiens) = biological target: T2, OR10G3 (Homo sapiens) (UniProt Q8NGC4)
T2 sequence (whole entry): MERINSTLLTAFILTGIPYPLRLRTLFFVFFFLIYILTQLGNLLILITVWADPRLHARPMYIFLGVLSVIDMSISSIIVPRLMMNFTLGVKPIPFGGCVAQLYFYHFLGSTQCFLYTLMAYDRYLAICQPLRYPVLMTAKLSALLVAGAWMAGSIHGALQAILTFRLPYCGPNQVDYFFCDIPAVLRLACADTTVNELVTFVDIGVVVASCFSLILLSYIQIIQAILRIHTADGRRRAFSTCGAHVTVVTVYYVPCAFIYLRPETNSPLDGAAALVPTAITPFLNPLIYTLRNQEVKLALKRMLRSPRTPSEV
Summary of the method: as §1

OR10G4 (Homo sapiens) = biological target: T3, OR10G4 (Homo sapiens) (UniProt Q8NGN3)
T3 sequence (whole entry): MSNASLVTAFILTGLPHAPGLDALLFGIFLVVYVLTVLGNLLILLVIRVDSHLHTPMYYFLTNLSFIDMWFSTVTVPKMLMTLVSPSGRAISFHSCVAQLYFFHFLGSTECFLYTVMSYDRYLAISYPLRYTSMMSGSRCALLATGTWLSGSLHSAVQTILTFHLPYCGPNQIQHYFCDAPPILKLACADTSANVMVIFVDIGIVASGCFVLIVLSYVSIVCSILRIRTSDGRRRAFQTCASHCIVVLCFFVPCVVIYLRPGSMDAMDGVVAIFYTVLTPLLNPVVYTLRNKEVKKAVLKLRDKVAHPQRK
Summary of the method: as §1

OR10G6 (Homo sapiens) = biological target: T4, OR10G6 (Homo sapiens) (UniProt Q8NH81)
T4 sequence (whole entry): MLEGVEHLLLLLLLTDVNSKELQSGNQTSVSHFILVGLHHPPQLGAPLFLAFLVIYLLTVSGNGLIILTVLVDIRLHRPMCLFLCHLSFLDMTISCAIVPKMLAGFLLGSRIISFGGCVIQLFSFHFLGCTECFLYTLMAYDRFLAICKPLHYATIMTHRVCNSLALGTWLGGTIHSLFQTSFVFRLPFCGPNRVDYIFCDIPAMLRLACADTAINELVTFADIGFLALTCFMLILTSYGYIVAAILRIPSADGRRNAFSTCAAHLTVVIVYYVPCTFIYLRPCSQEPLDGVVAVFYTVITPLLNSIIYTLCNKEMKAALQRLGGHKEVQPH
Summary of the method: as §1

OR10G7 (Homo sapiens) = biological target: T5, OR10G7 (Homo sapiens) (UniProt Q8NGN6)
T5 sequence (whole entry): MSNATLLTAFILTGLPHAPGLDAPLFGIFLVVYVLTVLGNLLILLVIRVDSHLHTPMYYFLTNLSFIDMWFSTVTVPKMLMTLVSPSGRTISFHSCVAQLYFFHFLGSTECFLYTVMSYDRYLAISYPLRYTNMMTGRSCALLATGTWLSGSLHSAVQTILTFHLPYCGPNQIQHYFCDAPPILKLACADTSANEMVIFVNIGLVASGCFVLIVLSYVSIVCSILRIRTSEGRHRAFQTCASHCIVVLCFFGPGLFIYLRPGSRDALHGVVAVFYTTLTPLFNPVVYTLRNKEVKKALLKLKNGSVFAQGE
Summary of the method: as §1

OR10G8 (Homo sapiens) = biological target: T6, OR10G8 (Homo sapiens) (UniProt Q8NGN5)
T6 sequence (whole entry): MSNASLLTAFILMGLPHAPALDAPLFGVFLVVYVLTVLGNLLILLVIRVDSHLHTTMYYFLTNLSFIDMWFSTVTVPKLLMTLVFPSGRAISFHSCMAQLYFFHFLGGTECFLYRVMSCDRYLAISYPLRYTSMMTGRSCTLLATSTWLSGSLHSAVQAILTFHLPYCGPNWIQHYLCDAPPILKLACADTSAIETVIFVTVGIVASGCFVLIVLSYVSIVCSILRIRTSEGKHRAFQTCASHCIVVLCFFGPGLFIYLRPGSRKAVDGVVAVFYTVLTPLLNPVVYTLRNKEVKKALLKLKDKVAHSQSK
Summary of the method: as §1

OR10G9 (Homo sapiens) = biological target: T7, OR10G9 (Homo sapiens) (UniProt Q8NGN4)
T7 sequence (whole entry): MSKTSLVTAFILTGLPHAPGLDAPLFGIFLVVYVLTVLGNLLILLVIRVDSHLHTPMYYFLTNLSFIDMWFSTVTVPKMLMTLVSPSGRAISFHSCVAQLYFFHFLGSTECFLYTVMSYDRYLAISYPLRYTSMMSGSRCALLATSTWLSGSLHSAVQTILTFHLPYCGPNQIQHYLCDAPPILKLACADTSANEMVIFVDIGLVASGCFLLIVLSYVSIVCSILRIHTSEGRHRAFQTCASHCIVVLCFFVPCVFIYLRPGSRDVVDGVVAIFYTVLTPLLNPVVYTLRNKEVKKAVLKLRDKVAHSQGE
Summary of the method: as §1

OR10H1 (Homo sapiens) = biological target: T8, OR10H1 (Homo sapiens) (UniProt Q9Y4A9)
T8 sequence (whole entry): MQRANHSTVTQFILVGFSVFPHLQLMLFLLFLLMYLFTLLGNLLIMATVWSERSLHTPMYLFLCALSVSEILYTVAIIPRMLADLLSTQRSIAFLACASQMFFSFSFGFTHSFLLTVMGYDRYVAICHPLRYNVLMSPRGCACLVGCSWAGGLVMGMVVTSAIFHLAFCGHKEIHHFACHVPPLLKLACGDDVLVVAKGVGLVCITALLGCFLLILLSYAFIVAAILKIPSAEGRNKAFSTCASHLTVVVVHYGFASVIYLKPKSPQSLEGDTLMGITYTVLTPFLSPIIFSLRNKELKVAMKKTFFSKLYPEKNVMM
Summary of the method: as §1

OR10H2 (Homo sapiens) = biological target: T9, OR10H2 (Homo sapiens) (UniProt O60403)
T9 sequence (whole entry): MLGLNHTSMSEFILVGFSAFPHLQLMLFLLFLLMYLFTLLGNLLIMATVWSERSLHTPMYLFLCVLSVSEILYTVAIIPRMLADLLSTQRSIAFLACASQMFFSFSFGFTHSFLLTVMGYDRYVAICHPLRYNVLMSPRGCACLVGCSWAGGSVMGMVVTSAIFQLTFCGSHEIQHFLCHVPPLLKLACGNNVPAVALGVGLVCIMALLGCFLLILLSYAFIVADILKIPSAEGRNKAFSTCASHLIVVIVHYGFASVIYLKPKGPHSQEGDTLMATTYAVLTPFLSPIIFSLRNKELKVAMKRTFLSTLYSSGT
Summary of the method: as §1

Measured: odorant receptor agonist call;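 note: active if original authors judged signal statistically different from baseline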

CCC(S)C(C)CO (centres undefined)
inactive: OR10G2 (Homo sapiens) | OR10G3 (Homo sapiens) | OR10G4 (Homo sapiens) | OR10G6 (Homo sapiens) | OR10G7 (Homo sapiens) | OR10G8 (Homo sapiens) | OR10G9 (Homo sapiens) | OR10H1 (Homo sapiens) | OR10H2 (Homo sapiens)
